Published values pooled from the literature.
Cell line: MCF7
Read-out: cell growth or viability

Compound | test | conditions | GI50 [µM]
COc1cc(C(CC(=O)c2ccc(C)cc2)NCCc2ccc(O)c(O)c2)ccc1O (centres unmarked) | MTT |  | 5.2
COc1cc2c(Nc3ccc(Br)cc3F)ncnc2cc1OCC1CCN(C)CC1 | MTT | 72 h | 0.25
COc1ccc(C(=O)/C=C/c2cccc(Br)c2)cc1S(N)(=O)=O | SRB | 48 h | 1.6
COc1ccc(-c2ccc(-c3ccc(C(=N)N)nc3)s2)cc1 | SRB |  | 1.74
COc1cc2c(OC)nc3c4cc5c(cc4cc(OCCN(C)C)c3c2cc1OC)OCO5 | MTT | 72 h | > 100
COc1ccc(C(=O)/C=C/c2cccc(Cl)c2)cc1S(N)(=O)=O | SRB | 48 h | 2
COc1cc(C(CC(=O)c2ccc(C(C)(C)C)cc2)NCCc2ccc(O)c(O)c2)ccc1O (centres unmarked) | MTT |  | 2.6
COc1cc2c(cc1O)CC[C@@H]1[C@@H]2CC[C@]2(C)[C@@H](O)CC[C@@H]12 | SRB | 96 h | 0.6
COc1ccc(C(=O)/C=C/c2ccc(Cl)c(Cl)c2)cc1S(N)(=O)=O | SRB | 48 h | 1.1
COc1cccc2c1C(=O)c1c(O)c3c(c(O)c1C2=O)C[C@@](O)(C(=O)CO)C[C@@H]3O[C@H]1C[C@H](N)[C@H](O)[C@H](C)O1 | MTT |  | 0.02
COc1ccc(C(=O)/C=C/c2cccnc2)cc1S(N)(=O)=O | SRB | 48 h | 4.9
CCN(CC)CCOc1cc2cc3c(cc2c2nc(OC)c4cc(OC)c(OC)cc4c12)OCO3 | MTT | 72 h | ≥ 100
COc1cccc(Oc2ccccc2NC(=O)CNC(=O)c2cccc3ccccc23)c1 | SRB | 48 h | 0.1
COc1cc2c(OC)nc3c4cc5c(cc4cc(OCCCN(C)C)c3c2cc1OC)OCO5 | MTT | 72 h | 27
COc1cc(C(CC(=O)c2ccc(Cl)cc2)NCCc2ccc(O)c(O)c2)ccc1O (centres unmarked) | MTT |  | 1.09
COc1cc2c(OC)nc3c4cc5c(cc4cc(O)c3c2cc1OC)OCO5 | MTT | 72 h | 13
COc1ccc(C(=O)/C=C/c2ccc3ccccc3c2)cc1S(N)(=O)=O | SRB | 48 h | 1.6
